In ChEMBL document CHEMBL1153746, “Mansouramycins A-D, cytotoxic isoquinolinequinones from a marine streptomycete” (J Nat Prod, 2009):

Columns and labels:
Format in all cases: functional, cell-based
[1] = Cytotoxicity against human GXF251L cells after 4 days by propidium iodide assay; details: GXF 251L, 96 h
Summary of the method: (§1)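 Monolayer cell proliferation assay across a panel of up to 36 human tumour lines covering 14 solid tumour types. Lines came either from patient tumours grown as subcutaneous xenografts in NMRI nu/nu mice or from culture collections (ATCC, NCI, DSMZ). Potency is given as IC50.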

[2] = test system: LNCaP; test: Cytotoxicity against human LNCAP cells after 4 days by propidium iodide assay; details: 96 h; summary of the method: as §1
[3] = test system: MCF7; test: Cytotoxicity against human MCF7 cells after 4 days by propidium iodide assay; details: MCF7, 96 h; summary of the method: as §1
[4] = Cytotoxicity against human 1322 cells after 7 to 20 days by clonogenic assay
Summary of the method: (§2)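 Colony formation assay for clonogenicity. Cell suspensions were prepared from patient-derived human tumour xenografts, kept by serial subcutaneous passage in NMRI nu/nu mice. Cells were embedded and incubated in culture medium containing soft agar. Potency is given as IC50.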

[5] = test system: DU-145; test: Cytotoxicity against human DU145 cells after 4 days by propidium iodide assay; details: DU-145, 96 h; summary of the method: as §1
[6] = Cytotoxicity against human 1121L cells after 4 days by propidium iodide assay; details: 96 h; summary of the method: as §1
[7] = Cytotoxicity against human 243 cells after 7 to 20 days by clonogenic assay; summary of the method: as §2
[8] = Cytotoxicity against human NSB008 cells after 7 to 20 days by clonogenic assay
Summary of the method: (§3)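 Colony formation assay on hematopoietic stem cells from cord blood, used as nonmalignant tissue. Cells were embedded and incubated in culture medium containing methyl cellulose. Potency is given as IC50.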

[9] = test system: CWR22R; test: Cytotoxicity against human 22Rv1 cells after 4 days by propidium iodide assay; details: 22Rv1, 96 h; summary of the method: as §1
[10] = Cytotoxicity against human 514 cells after 7 to 20 days by clonogenic assay; summary of the method: as §2
[11] = Cytotoxicity against human 536L cells after 4 days by propidium iodide assay; details: 96 h; summary of the method: as §1
[12] = Cytotoxicity against human 1657L cells after 4 days by propidium iodide assay; details: 96 h; summary of the method: as §1
[13] = Cytotoxicity against human RXF 944L cells after 4 days by propidium iodide assay; details: 96 h; summary of the method: as §1
[14] = Cytotoxicity against human 1218L cells after 4 days by propidium iodide assay; details: 96 h; summary of the method: as §1
[15] = Cytotoxicity against human 514L cells after 4 days by propidium iodide assay; details: 96 h; summary of the method: as §1
[16] = Cytotoxicity against human 575 cells after 7 to 20 days by clonogenic assay; summary of the method: as §2
[17] = Cytotoxicity against human UXF 1138L cells after 4 days by propidium iodide assay; details: 96 h; summary of the method: as §1
[18] = Cytotoxicity against human 1218 cells after 7 to 20 days by clonogenic assay; summary of the method: as §2
[19] = Cytotoxicity against human LXFA 629L cells after 7 to 20 days by clonogenic assay; summary of the method: as §2
[20] = Cytotoxicity against human 1619L cells after 4 days by propidium iodide assay; details: 96 h, in the assay text read “MTT assay” for “propidium iodide assay”; summary of the method: as §1
[21] = Cytotoxicity against human BXF T24 cells after 4 days by propidium iodide assay; details: T-24, 96 h; summary of the method: as §1
[22] = Cytotoxicity against human 393NL cells after 4 days by propidium iodide assay; details: 96 h; summary of the method: as §1
[23] = test system: SF-268; test: Cytotoxicity against human SF268 cells after 4 days by propidium iodide assay; details: SF-268, 96 h; summary of the method: as §1
[24] = test system: HCT-116; test: Cytotoxicity against human HCT116 cells after 4 days by propidium iodide assay; details: HCT-116, 96 h; summary of the method: as §1
[25] = Cytotoxicity against human PC3M cells after 4 days by propidium iodide assay; details: PC-3M, 96 h; summary of the method: as §1
[26] = Cytotoxicity against human 289L cells after 4 days by propidium iodide assay; details: 96 h; summary of the method: as §1
[27] = Cytotoxicity against human 899L cells after 4 days by propidium iodide assay; details: 96 h; summary of the method: as §1
[28] = Cytotoxicity against human 394NL cells after 4 days by propidium iodide assay; details: 96 h; summary of the method: as §1
[29] = Cytotoxicity against human 1781L cells after 4 days by propidium iodide assay; details: 96 h; summary of the method: as §1
[30] = Cytotoxicity against human 629L cells after 4 days by propidium iodide assay; details: 96 h; summary of the method: as §1
[31] = Cytotoxicity against human 276 cells after 7 to 20 days by clonogenic assay; summary of the method: as §2
[32] = Cytotoxicity against human LXFA 526 cells after 7 to 20 days by clonogenic assay; summary of the method: as §2
[33] = Cytotoxicity against human RXF 486L cells after 4 days by propidium iodide assay; details: 96 h; summary of the method: as §1
[34] = test system: OVCAR-3; test: Cytotoxicity against human OVCAR-3 cells after 4 days by propidium iodide assay; details: OVCAR-3, 96 h; summary of the method: as §1
[35] = Cytotoxicity against human MAXF 401NL cells after 4 days by propidium iodide assay; details: 96 h; summary of the method: as §1
[36] = Cytotoxicity against human LXFL 529L cells after 4 days by propidium iodide assay; details: 96 h; summary of the method: as §1
[37] = test system: PANC-1; test: Cytotoxicity against human PANC1 cells after 4 days by propidium iodide assay; details: PANC-1, 96 h; summary of the method: as §1
[38] = Cytotoxicity against human MEXF 462NL cells after 4 days by propidium iodide assay; details: 96 h; summary of the method: as §1
[39] = test system: HT-29; test: Cytotoxicity against human HT-29 cells after 4 days by propidium iodide assay; details: HT-29, 96 h; summary of the method: as §1
[40] = Cytotoxicity against human 401 cells after 7 to 20 days by clonogenic assay; summary of the method: as §2
[41] = Cytotoxicity against human 498NL cells after 4 days by propidium iodide assay; details: 96 h; summary of the method: as §1
[42] = Cytotoxicity against human 276L cells after 4 days by propidium iodide assay; details: 96 h; summary of the method: as §1
[43] = Cytotoxicity against human 526L cells after 4 days by propidium iodide assay; details: 96 h; summary of the method: as §1
[44] = Cytotoxicity against human RXF631 cells after 7 to 20 days by clonogenic assay; details: RXF 631; summary of the method: as §2
[45] = Cytotoxicity against human 520L cells after 4 days by propidium iodide assay; details: 96 h, in the assay text read “MTT assay” for “propidium iodide assay”; summary of the method: as §1
[46] = Cytotoxicity against human NSB005 cells after 7 to 20 days by clonogenic assay; summary of the method: as §3
[47] = Cytotoxicity against human 899 cells after 7 to 20 days by clonogenic assay; summary of the method: as §2
[48] = Cytotoxicity against human 1752L cells after 4 days by propidium iodide assay; details: 96 h; summary of the method: as §1
[49] = test system: NCI-H460; test: Cytotoxicity against human H460 cells after 4 days by propidium iodide assay; details: NCI-H460, 96 h; summary of the method: as §1
[50] = in the assay text read “MTT assay” for “propidium iodide assay”

Compound: CNC1=CC(=O)c2cc(C)ncc2C1=O
- IC50 [1]: 3.6 µM
- IC50 [2]: 6.36 µM
- IC50 [3]: 1.11 µM
- IC50 [4]: 8.35 µM
- IC50 [5]: 0.34 µM
- IC50 [6]: 6.56 µM
- IC50 [7]: 10.3 µM
- IC50 [8]: 4.53 µM
- IC50 [9]: 4.69 µM
- IC50 [10]: 0.05 µM
- IC50 [11]: 0.38 µM
- IC50 [12, 50]: 4.93 µM
- IC50 [13]: 5.43 µM
- IC50 [14]: 10.3 µM
- IC50 [15]: 2.02 µM
- IC50 [16]: 8.35 µM
- IC50 [17, 50]: 2.23 µM
- IC50 [18]: 4.34 µM
- IC50 [19]: 1.63 µM
- IC50 [20]: 4.01 µM
- IC50 [21]: 0.61 µM
- IC50 [22]: 4.16 µM
- IC50 [23]: 1.8 µM
- IC50 [24]: 3.62 µM
- IC50 [25]: 6.04 µM
- IC50 [26]: 3.04 µM
- IC50 [27, 50]: 6.6 µM
- IC50 [28]: 5.72 µM
- IC50 [29]: 9.89 µM
- IC50 [30]: 1.18 µM
- IC50 [31]: 0.33 µM
- IC50 [32]: 4.31 µM
- IC50 [33]: 50.6 µM
- IC50 [34, 50]: 7.64 µM
- IC50 [35]: 17.3 µM
- IC50 [36]: 4.88 µM
- IC50 [37]: 3.83 µM
- IC50 [38]: 19 µM
- IC50 [39]: 1.98 µM
- IC50 [40]: 3.89 µM
- IC50 [41]: 5.21 µM
- IC50 [42]: 0.35 µM
- IC50 [43]: 10.6 µM
- IC50 [44]: 7.81 µM
- IC50 [45]: 0.24 µM
- IC50 [46]: 4.58 µM
- IC50 [47]: 5.35 µM
- IC50 [48]: 6.02 µM
- IC50 [49]: 3.92 µM

Compound: CNC1=C(Cl)C(=O)c2cc(C)ncc2C1=O
- IC50 [1]: 1.75 µM
- IC50 [9]: 5.67 µM
- IC50 [12]: 1.81 µM
- IC50 [14]: 1.38 µM
- IC50 [17]: 1.68 µM
- IC50 [22]: 1.57 µM
- IC50 [25]: 3.23 µM
- IC50 [26]: 5.96 µM
- IC50 [27]: 13.9 µM
- IC50 [30]: 1.23 µM
- IC50 [33]: 17.9 µM
- IC50 [34]: 2 µM
- IC50 [35]: 3.55 µM
- IC50 [36]: 1.54 µM
- IC50 [38]: 5.64 µM
- IC50 [41]: 1.34 µM
- IC50 [42]: 0.36 µM
- IC50 [48]: 5.19 µM
